High-throughput results from PubChem BioAssay.
CYP2C9 activ: activators of human CYP2C9. P11712. recombinant CYP2C9, luciferin-H conversion, luminescence; stronger effect = higher value; factor 1 = untreated enzyme, 0 = blocked. activation factor at 5 µM. 96,000 compounds, 1.4% hits. AID 1024;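 active = activation factor of 2 or more for CYP2C9 at a 5 µM dose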
Target sequence (P11712 whole entry, looked up): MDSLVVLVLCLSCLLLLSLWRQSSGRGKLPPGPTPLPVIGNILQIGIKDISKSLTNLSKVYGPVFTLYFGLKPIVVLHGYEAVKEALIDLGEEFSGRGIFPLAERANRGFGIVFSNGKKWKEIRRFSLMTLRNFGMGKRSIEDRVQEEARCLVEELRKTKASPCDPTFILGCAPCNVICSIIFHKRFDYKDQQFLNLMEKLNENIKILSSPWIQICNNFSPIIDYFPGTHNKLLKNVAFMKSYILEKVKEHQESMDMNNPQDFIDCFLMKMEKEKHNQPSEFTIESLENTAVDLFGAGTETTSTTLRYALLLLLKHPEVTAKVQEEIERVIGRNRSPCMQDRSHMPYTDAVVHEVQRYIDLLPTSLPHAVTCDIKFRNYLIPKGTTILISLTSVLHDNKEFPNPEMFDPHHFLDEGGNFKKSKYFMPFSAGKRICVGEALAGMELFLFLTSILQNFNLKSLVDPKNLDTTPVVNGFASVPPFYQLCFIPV
CYP2C19 inhib: inhibitors of human CYP2C19 | CYP2C19 Supersomes, luciferin-H EGE luminescence, 30 min | 96,000 compounds, 21% hits | P33261 | inhibition, % at 5 µM;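 active = CYP2C19 inhibition above a set limit at 5 µM in the primary screen, cut at about 50% in these data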
Cav3 T inh: inhibitors of human Cav3.2 T-type calcium channel. O95180. Cav3.2-expressing cells, Fluo-4 calcium fluorescence FDSS; stronger effect = lower value. B-score at 10 µM. 100,000 compounds, 4% hits. AID 449739;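 active = single-dose well whose peak fluorescence ratio is a statistical outlier from its plate by either plate-standardised score or position-corrected B-score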
CYP2C9 inhib: blocks human cytochrome P450 2C9; P11712; CYP2C9 Supersomes, luciferin-H conversion, luminescence; inhibition, % at 5 µM; 96,000 compounds, 20% hits; AID 777;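 active = blocking of liver enzyme CYP2C9 beyond about 50% at 5 µM, limit read from the data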
HIV Rev-RRE inh: HIV Rev-RRE protein-RNA interaction inhibition; AID 704; Rev peptide-RRE RNA binding, FRET; P05866; 97,000 compounds, 0.79% hits; inhibition, % at 8 µM;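 active = inhibition above the screen-wide mean plus 3 SD, cut at about 35% in these data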
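Probe or stimulus: fluorescein-Rev peptide as binding partner; assay system: Cy5-tagged RRE RNA duplex with fluorescein-tagged Rev peptide; timing: 5 min compound–RNA preincubation, then 15 min with peptide, 25 °C; medium: HEPES pH 7.5 buffer with KCl, MgCl2, NaCl and EDTA; signal: fluorescein-to-Cy5 FRET, 480 nm excitation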
CYP2C19 act: cytochrome P450 2C19 (human) activation. P33261. recombinant CYP2C19, luciferin-H EGE luminescence; stronger effect = higher value; 0 = fully inhibited enzyme, 1 = untreated enzyme. activation factor at 5 µM. 96,000 tested, under 10 active;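 active = activation factor of at least 2 at 5 µM in the primary screen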
Hits are given with their value; . = inactive; / = no result given. An excerpt weighted towards active compounds, which were near 27% of everything screened.

SMILES	CYP2C9 activ	CYP2C19 inhib	Cav3 T inh	CYP2C9 inhib	HIV Rev-RRE inh	CYP2C19 act
CN(C)c1ccc(C2C3=C(CCCC3=O)OC3=C2C(=O)CCC3)cc1	.	.	.	.	.	.
Cc1nc2sc(C(c3cccs3)N3CCN(c4ccccc4)CC3)c(O)n2n1 (stereo unspecified)	.	.	.	.	/	.
O=c1[nH]c2ccccc2n1CCCSc1cnc2ccccc2n1	.	63	.	85	.	.
Cc1c(C(=O)NC2CCCc3ccccc32)oc2ccccc12 (stereo unspecified)	.	.	-4.6	.	.	.
CCn1nccc1C(=O)Nc1cc(Cl)cc(Cl)c1	/	/	-3.8	/	.	/
COC(=O)CC(=O)CSc1nc2c(cc1C#N)CCCCC2	.	62	.	76	.	.
CCOCC(=O)Nc1nc2ccc(OC)cc2s1	.	.	.	.	.	.
O=c1n(Cc2ccc(Cl)cc2)c2sc3c(c2c2ncnn12)CCCC3	.	.	.	85	.	.
O=C(CCCOc1ccc(Cl)cc1Cl)Nc1ccncc1	.	99	.	100	.	.
CCN(CC)CCCNC(=O)c1cc(-c2ccc(O)cc2)on1	2.3	.	.	.	.	.
O=C(CN1CCCCCC1)N1c2ccccc2C=Cc2ccccc21	.	51	.	.	.	.
Cn1c(=O)[nH]c(=O)c2c1nc(N1CCCCCC1)n2CCCSc1nc2ccccc2o1	.	66	/	83	.	.
COc1ccc(CC(=O)Nc2cccc(/C(C)=N/NC(=O)c3cccc([N+](=O)[O-])c3)c2)cc1	.	.	.	.	.	.
CCc1ccc(NC2=NC(C(=O)NC3CCCCC3)CC(=O)N2)cc1 (stereo unspecified)	.	.	.	.	.	.
COc1cc(-c2nc3cnccn3c2Nc2ccc(C(C)C)cc2)ccc1O	.	.	.	.	.	.
O=C(CSc1nc(-c2ccco2)cc(C(F)(F)F)n1)Nc1ccc(C(=O)N2CCCCC2)cc1	.	55.4	.	85.3	.	.
O=C(CSc1nnnn1C1CCCC1)NCc1ccc2c(c1)OCO2	.	.	.	61	.	.
CC(C)(C)CC(=O)Nc1ccc(Nc2ccccc2)cc1	.	.	.	.	.	.
NC1=NC2(CCN(Cc3ccccc3)CC2)n2c(nc3ccccc32)N1	.	.	.	57	.	.
O=C(CS(=O)(=O)c1cn(Cc2cccc(F)c2)c2ccccc12)N1CCOCC1	.	.	.	.	.	.
Cc1nc(C)c(NC(=O)N2CCc3ccccc32)cc1NC(=O)N1CCc2ccccc21	.	52	/	77	.	.
Cc1nc(N)sc1N=Nc1ccc(F)cc1	.	.	.	.	.	.
CCCC1c2ccc(C)n2CCN1C(=O)Nc1ccc(F)cc1 (stereo unspecified)	.	.	.	.	.	.
COC(=O)c1cc(Br)c(=O)n(-c2ccc(OC)cc2)c1	.	55	.	.	.	.
O=C(NCC1CC1)C1(C(F)(F)F)C/C(=C\Cc2ccccc2)CCCO1 (stereo unspecified)	/	/	.	/	/	/
SMILES	CYP2C9 activ	CYP2C19 inhib	Cav3 T inh	CYP2C9 inhib	HIV Rev-RRE inh	CYP2C19 act
COc1ccc(OC)c(C2=Nn3c(nnc3-c3cccc(OC(C)C)c3)SC2)c1	.	.	.	.	.	.
Cc1nn2c(N3CCN(c4ccccn4)CC3)cc(C(C)C)nc2c1-c1ccccc1	.	.	.	61.7	.	.
CCCC[C@@H]1CNC(=O)C(=O)N1CCc1cccc2ccccc12	/	/	.	/	/	/
COC(=O)c1ccc(CSc2n[nH]c(=S)s2)o1	.	.	.	58	.	.
O=C(CSc1ncnc2c1oc1ccccc12)Nc1cccc(C(F)(F)F)c1	.	.	/	.	.	.
COc1cccc(N2C(=O)CC(c3c[nH]c4ccccc34)C2=O)c1 (stereo unspecified)	.	89.1	.	.	.	.
OCCOCCn1c2ccccc2c2ccccc21	.	55	/	.	.	.
COCCNC(=O)CC(c1ccccc1)c1ccccc1	.	52	.	.	.	.
CC1Cc2ccccc2N1C(=O)CN1CCC(n2nnc3cc(C(F)(F)F)ccc32)CC1 (stereo unspecified)	.	50.5	-9.54	.	.	.
